Values after ≈ are worked out from the molar mass of the structure shown.
Tests used:
Type in all cases: functional
Enterococcus faecium [1] = test: Antibacterial activity against glycopeptide-resistant Enterococcus faecium Efm-HS-0649 vanA after 24 hrs by broth microdilution method; conditions: Efm-HS-0649, 24 h
Summary of the method: (§1)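 Broth microdilution in cation-adjusted Mueller-Hinton II broth. DMSO stocks were diluted in broth and twofold serially from 128 to 0.0625 μg/mL or lower. Each well was inoculated with ~10^5 CFU of exponential-phase bacteria and incubated at 37 °C for 24 h. MIC was the lowest concentration giving complete growth inhibition, read per CLSI. Growth controls contained broth plus DMSO.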

Enterococcus faecium [2] = test: Antibacterial activity against glycopeptide-resistant Enterococcus faecium Efm-HS-06188 vanA after 24 hrs by broth microdilution method; conditions: Efm-HS-06188, 24 h; summary of the method: as §1
Enterococcus faecium [3] = test: Antibacterial activity against glycopeptide-resistant Enterococcus faecium Efm-HS-08257 vanM after 24 hrs by broth microdilution method; conditions: Efm-HS-08257, 24 h; summary of the method: as §1
Enterococcus faecium [4] = test: Antibacterial activity against glycopeptide-resistant Enterococcus faecium Efm-HS-0847 vanM after 24 hrs by broth microdilution method; conditions: Efm-HS-0847, 24 h; summary of the method: as §1
Enterococcus faecium [5] = test: Antibacterial activity against glycopeptide-resistant Enterococcus faecium Efm-HS-vb01 vanB after 24 hrs by broth microdilution method; conditions: Efm-HS-vb01, 24 h; summary of the method: as §1
Staphylococcus aureus [6] = test: Antibacterial activity against healthcare-associated methicillin-resistant/vancomycin-intermediate Staphylococcus aureus Mu50 after 24 hrs by broth microdilution method; conditions: Mu50, 24 h; summary of the method: as §1
Staphylococcus aureus [7] = test: Antibacterial activity against vancomycin/methicillin-susceptible Staphylococcus aureus Newman […] after 24 hrs by broth microdilution method
Summary of the method: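 Broth microdilution in cation-adjusted Mueller-Hinton II broth. […] Each well received ~10^5 CFU of exponential-phase bacteria and was incubated at 37 °C for 24 h. MIC was taken as the lowest concentration giving complete growth inhibition, interpreted per CLSI.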

CN[C@H](CC(C)C)C(=O)N[C@H]1C(=O)N[C@@H](CC(N)=O)C(=O)N[C@H]2C(=O)N[C@H]3C(=O)N[C@H](C(=O)N[C@H](C(=O)O)c4cc(O)c(CNCCO)c(O)c4-c4cc3ccc4O)[C@H](O)c3ccc(c(Cl)c3)Oc3cc2cc(c3O[C@@H]2O[C@H](CO)[C@@H](O)[C@H](O)[C@H]2O[C@H]2C[C@](C)(NCc3ccc(OCc4cccc(-c5ccccc5)c4C)c(Cl)c3)[C@H](O)[C@H](C)O2)Oc2ccc(cc2Cl)[C@H]1O
MIC (Enterococcus faecium [1]): 1 µg/mL (≈ 0.543 µM) | MIC (Enterococcus faecium [2]): 0.5 µg/mL (≈ 0.271 µM) | MIC (Enterococcus faecium [3]): 1 µg/mL (≈ 0.543 µM) | MIC (Enterococcus faecium [4]): 2 µg/mL (≈ 1.09 µM) | MIC (Enterococcus faecium [5]): 1 µg/mL (≈ 0.543 µM) | MIC90 (Staphylococcus aureus [6]): 0.5 µg/mL (≈ 0.271 µM) | MIC90 (Staphylococcus aureus [7]): 0.12 µg/mL (≈ 0.0651 µM)

CCCCCCCCCCNCCN[C@@]1(C)C[C@H](O[C@H]2[C@H](Oc3c4cc5cc3Oc3ccc(cc3Cl)[C@@H](O)[C@@H](NC(=O)[C@@H](CC(C)C)NC)C(=O)N[C@@H](CC(N)=O)C(=O)N[C@H]5C(=O)N[C@H]3C(=O)N[C@H](C(=O)N[C@H](C(=O)O)c5cc(O)c(CN[C@H]6C(O)O[C@H](CO)[C@@H](O)[C@@H]6O)c(O)c5-c5cc3ccc5O)[C@H](O)c3ccc(c(Cl)c3)O4)O[C@H](CO)[C@@H](O)[C@@H]2O)O[C@@H](C)[C@H]1O (some centres not stated)
MIC (Enterococcus faecium [1]): 64 µg/mL (≈ 35.1 µM) | MIC (Enterococcus faecium [2]): 64 µg/mL (≈ 35.1 µM) | MIC (Enterococcus faecium [3]): 8 µg/mL (≈ 4.39 µM) | MIC (Enterococcus faecium [4]): 32 µg/mL (≈ 17.5 µM) | MIC (Enterococcus faecium [5]): 16 µg/mL (≈ 8.77 µM) | MIC90 (Staphylococcus aureus [6]): 8 µg/mL (≈ 4.39 µM) | MIC90 (Staphylococcus aureus [7]): 4 µg/mL (≈ 2.19 µM)

CN[C@H](CC(C)C)C(=O)N[C@H]1C(=O)N[C@@H](CC(N)=O)C(=O)N[C@H]2C(=O)N[C@H]3C(=O)N[C@H](C(=O)N[C@H](C(=O)O)c4cc(O)c(CNCCCNC(=O)[C@H](O)[C@@H](O)[C@H](O)[C@H](O)CO)c(O)c4-c4cc3ccc4O)[C@H](O)c3ccc(c(Cl)c3)Oc3cc2cc(c3O[C@@H]2O[C@H](CO)[C@@H](O)[C@H](O)[C@H]2O[C@H]2C[C@](C)(NCc3ccc(-c4ccc(Cl)cc4)cc3)[C@H](O)[C@H](C)O2)Oc2ccc(cc2Cl)[C@H]1O
MIC (Enterococcus faecium [1]): 4 µg/mL (≈ 2.09 µM) | MIC (Enterococcus faecium [2]): 1 µg/mL (≈ 0.522 µM) | MIC (Enterococcus faecium [3]): 8 µg/mL (≈ 4.18 µM) | MIC (Enterococcus faecium [4]): 16 µg/mL (≈ 8.36 µM) | MIC (Enterococcus faecium [5]): 1 µg/mL (≈ 0.522 µM) | MIC90 (Staphylococcus aureus [6]): 0.12 µg/mL (≈ 0.0627 µM) | MIC90 (Staphylococcus aureus [7]): 0.06 µg/mL (≈ 0.0313 µM)

CN[C@H](CC(C)C)C(=O)N[C@H]1C(=O)N[C@@H](CC(N)=O)C(=O)N[C@H]2C(=O)N[C@H]3C(=O)N[C@H](C(=O)N[C@H](C(=O)NCCCN(C)C)c4cc(O)c(C)c(O)c4-c4cc3ccc4O)[C@H](O)c3ccc(c(Cl)c3)Oc3cc2cc(c3O[C@@H]2O[C@H](CO)[C@@H](O)[C@H](O)[C@H]2O[C@H]2C[C@](C)(NCc3ccc(-c4ccc(Cl)cc4)cc3)[C@H](O)[C@H](C)O2)Oc2ccc(cc2Cl)[C@H]1O
MIC (Enterococcus faecium [1]): 0.5 µg/mL (≈ 0.286 µM) | MIC (Enterococcus faecium [2]): 1 µg/mL (≈ 0.572 µM) | MIC (Enterococcus faecium [3]): 0.12 µg/mL (≈ 0.0686 µM) | MIC (Enterococcus faecium [4]): 1 µg/mL (≈ 0.572 µM) | MIC (Enterococcus faecium [5]): 2 µg/mL (≈ 1.14 µM) | MIC90 (Staphylococcus aureus [6]): 1 µg/mL (≈ 0.572 µM) | MIC90 (Staphylococcus aureus [7]): 1 µg/mL (≈ 0.572 µM)

CN[C@H](CC(C)C)C(=O)N[C@H]1C(=O)N[C@@H](CC(N)=O)C(=O)N[C@H]2C(=O)N[C@H]3C(=O)N[C@H](C(=O)N[C@H](C(=O)NCCCN(C)C)c4cc(O)c(CNCCCNC(=O)[C@H](O)[C@@H](O)[C@H](O)[C@H](O)CO)c(O)c4-c4cc3ccc4O)[C@H](O)c3ccc(c(Cl)c3)Oc3cc2cc(c3O[C@@H]2O[C@H](CO)[C@@H](O)[C@H](O)[C@H]2O[C@H]2C[C@](C)(NCc3ccc(-c4ccc(Cl)cc4)cc3)[C@H](O)[C@H](C)O2)Oc2ccc(cc2Cl)[C@H]1O
MIC (Enterococcus faecium [1]): 1 µg/mL (≈ 0.5 µM) | MIC (Enterococcus faecium [2]): 2 µg/mL (≈ 1 µM) | MIC (Enterococcus faecium [3]): 1 µg/mL (≈ 0.5 µM) | MIC (Enterococcus faecium [4]): 2 µg/mL (≈ 1 µM) | MIC (Enterococcus faecium [5]): 8 µg/mL (≈ 4 µM) | MIC90 (Staphylococcus aureus [6]): 2 µg/mL (≈ 1 µM) | MIC90 (Staphylococcus aureus [7]): 1 µg/mL (≈ 0.5 µM)

CN[C@H](CC(C)C)C(=O)N[C@H]1C(=O)N[C@@H](CC(N)=O)C(=O)N[C@H]2C(=O)N[C@H]3C(=O)N[C@H](C(=O)N[C@H](C(=O)O)c4cc(O)c(CNCCO)c(O)c4-c4cc3ccc4O)[C@H](O)c3ccc(c(Cl)c3)Oc3cc2cc(c3O[C@@H]2O[C@H](CO)[C@@H](O)[C@H](O)[C@H]2O[C@H]2C[C@](C)(NCc3ccc(-c4ccc(Cl)cc4)cc3)[C@H](O)[C@H](C)O2)Oc2ccc(cc2Cl)[C@H]1O
MIC (Enterococcus faecium [1]): 2 µg/mL (≈ 1.16 µM) | MIC (Enterococcus faecium [2]): 1 µg/mL (≈ 0.58 µM) | MIC (Enterococcus faecium [3]): 2 µg/mL (≈ 1.16 µM) | MIC (Enterococcus faecium [4]): 4 µg/mL (≈ 2.32 µM) | MIC (Enterococcus faecium [5]): ≤ 0.06 µg/mL | MIC90 (Staphylococcus aureus [6]): 0.12 µg/mL (≈ 0.0696 µM) | MIC90 (Staphylococcus aureus [7]): 0.03 µg/mL (≈ 0.0174 µM)
